According to ChEMBL document CHEMBL1799951, “FimH antagonists for the oral treatment of urinary tract infections: from design and synthesis to in vitro and in vivo evaluation” (J Med Chem, 2010):
≈ marks a conversion by molar mass, not a printed value. Values belong to the compound of their own block, whether it stands above or below them. Calls of active or inactive are those of the source. The calls are words filed in the database; no cut-off is given here.

Assays:
Escherichia coli [1] = assay: Antibacterial activity against Escherichia coli […] infected in urinary tract infection C3H/HeN mouse model assessed as log reduction in bacterial count in kidney of mouse at 50 mg/kg, iv administered as single dose 1 hr before infection and measured after 3 hrs post infection; assay type: functional, organism-based; design: dose 50 mg/kg
In short: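 Female C3H/HeN mice given antagonist iv (100 μL PBS, tail vein) or po as suspension, then infected. Infection: isoflurane anaesthesia, bladder emptied, 50 μL UTI89 at about 10^9-10^10 CFU/mL via transurethral catheter. Six mice per group, killed 3 h post-inoculation. Kidneys plated on EMB agar. Reduction taken against the 3 h untreated control mean; Mann-Whitney test.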

[2] = AUC (0 to 24 hrs) in urine of urinary tract infection C3H/HeN mouse model at 50 mg/kg, iv administered as single dose measured after 6 hrs by LC-MS analysis; assay type: ADME, organism-based; design: time < 24 hr, dose 50 mg/kg, route intravenous
In short: (§1)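 Female C3H/HeN mice (19-25 g) dosed once iv at 50 mg/kg in 100 μL PBS via tail vein. Blood and urine (10 μL) sampled at 6 min, 30 min, 1, 2, 4, 6, 8 and 24 h. Proteins precipitated with methanol, centrifuged, and supernatant quantified by LC-MS.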

[3] = Cmax in plasma of urinary tract infection C3H/HeN mouse model at 50 mg/kg, iv administered as single dose measured after 6 hrs by LC-MS analysis; assay type: ADME, organism-based; design: dose 50 mg/kg, route intravenous; in short: as §1
[4] = Permeability coefficient, log Pe of the compound by PAMPA method; assay type: ADME
In short: (§2)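 PAMPA with GIT-0 lipid, donor analyte 50 μM at pH 5.0, 6.2 and 7.4 in quadruplicate, 16 h undisturbed incubation. Donor and acceptor quantified by UV and LC-MS.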

Escherichia coli [5] = assay: Antibacterial activity against Escherichia coli […] infected in urinary tract infection C3H/HeN mouse model assessed as log reduction in bacterial CFU in bladder of mouse at 50 mg/kg, iv administered as single dose 1 hr before infection and measured after 3 hrs post infection; assay type: functional
In short: (§3)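 Female C3H/HeN mice dosed iv into the tail vein in 100 μL PBS, then infected transurethrally under isoflurane with 50 μL UPEC UTI89 (~10^9–10^10 CFU/mL; LB 24 h static 37 °C, PBS-washed). Six mice per group, killed 3 h post-inoculation. Urine, bladder and kidneys plated on EMB agar. Log CFU reduction taken against the 3 h untreated control baseline; Mann-Whitney test.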

[6] = Cmax in urine of urinary tract infection C3H/HeN mouse model at 50 mg/kg, iv administered as single dose measured after 6 hrs by LC-MS analysis; assay type: ADME, organism-based; design: dose 50 mg/kg, route intravenous; in short: as §1
[7] = molecular target: Mannose-binding protein C (Homo sapiens) (UniProt P11226); assay: Binding affinity to MBP at 1 mM
In short: (§4)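 FimH-CRD (10 μg/mL), DC-SIGN-CRD-Fc (2.5 μg/mL) or MBP (10 μg/mL) coated overnight at 4 °C in 20 mM HEPES pH 7.4, 150 mM NaCl, 10 mM CaCl2. Competition against streptavidin-peroxidase TM-PAA polymer as in the FimH ELISA, test compounds at 1 mM. D-mannose at 50 mM as positive control.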

[8] = Thermodynamic solubility of the compound at pH 6.5 after 24 hrs by LC-MS analysis; assay type: physicochemical; details: buffer, read-out: Therm_solubility
In short: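 1 mg solid in 250 μL 50 mM phosphate pH 6.5, sonicated 15 min, shaken 2 h at 25 °C, left 24 h. pH measured, then filtered and diluted; concentration determined by LC-MS.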

[9] = Plasma protein binding […] by LC-MS analysis; assay type: ADME, cell-free; details: read-out: PPB (converted)
[10] = molecular target: Type 1 fimbrin D-mannose specific adhesin (Escherichia coli K-12) (UniProt P08191); assay: Ratio IC50 for compound to IC50 for n-heptyl R-D-mannopyranoside for His-tagged FimH expressed in Escherichia coli HM125
In short: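 FimH-CRD-Th-6His (10 μg/mL) coated overnight at 4 °C in 20 mM HEPES, 150 mM NaCl, 1 mM CaCl2, pH 7.4, then blocked with 3% BSA. 4-fold compound dilutions in 5% DMSO competed with streptavidin-peroxidase TM-PAA polymer for 3 h at 25 °C. ABTS read at 415 nm, duplicates. IC50 divided by the IC50 of the heptyl mannoside reference run on the same plate.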

[11] = Dissociation constant, pKa of the compound by NMR spectrometric analysis; assay type: physicochemical
Escherichia coli [12] = assay: Antibacterial activity against Escherichia coli […] infected in urinary tract infection C3H/HeN mouse model assessed as log reduction in bacterial CFU in urine of mouse at 50 mg/kg, iv administered as single dose 1 hr before infection and measured after 3 hrs post infection; assay type: functional; in short: as §3
[13] = AUC (0 to 24 hrs) in plasma of urinary tract infection C3H/HeN mouse model at 50 mg/kg, iv administered as single dose measured after 6 hrs by LC-MS analysis; assay type: ADME, organism-based; design: time < 24 hr, dose 50 mg/kg, route intravenous; in short: as §1
[14] = molecular target: Type 1 fimbrin D-mannose specific adhesin (Escherichia coli K-12, UniProt P08191); assay: Competitive inhibition of His-tagged FimH carbohydrate recognizing domain expressed in Escherichia coli HM125 using ABTS-substrate after 3 hrs by […] assay
In short: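 FimH-CRD-Th-6His from E. coli HM125 coated at 10 μg/mL overnight at 4 °C and blocked with 3% BSA. 4-fold compound dilutions in HEPES buffer pH 7.4 (5% DMSO) plus streptavidin-peroxidase TM-PAA polymer, 3 h at 25 °C. ABTS developed 4 min and read at 415 nm. Duplicates; heptyl mannoside reference on each plate.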

[15] = molecular target: T1, CD209 antigen (Homo sapiens) (UniProt Q9NNX6); assay: Binding affinity to Fc-IgG-tagged DC-SIGN carbohydrate recognizing domain at 1 mM; in short: as §4
T1 sequence (whole entry): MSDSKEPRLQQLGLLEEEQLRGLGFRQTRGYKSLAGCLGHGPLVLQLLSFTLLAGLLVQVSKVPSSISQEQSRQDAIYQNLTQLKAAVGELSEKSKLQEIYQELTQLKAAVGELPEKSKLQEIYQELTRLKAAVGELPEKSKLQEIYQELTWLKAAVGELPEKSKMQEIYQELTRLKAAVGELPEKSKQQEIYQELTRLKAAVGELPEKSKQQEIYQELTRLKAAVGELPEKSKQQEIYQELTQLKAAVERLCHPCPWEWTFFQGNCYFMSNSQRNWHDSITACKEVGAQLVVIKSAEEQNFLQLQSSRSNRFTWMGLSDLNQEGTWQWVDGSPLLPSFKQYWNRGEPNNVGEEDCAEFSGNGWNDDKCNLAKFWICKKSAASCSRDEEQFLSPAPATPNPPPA

[16] = Plasma protein binding in human by miniatured equilibrium dialysis method; assay type: ADME, cell-free; details: read-out: PPB (converted)
In short: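 Human plasma adjusted to pH 7.5 with analyte at 10 μM, dialysed against 0.1 M phosphate pH 7.5 (MWCO 12-14 K) for 5 h at 37 °C in triplicate. Compartments MeCN-precipitated and measured by LC-MS; fb = 1 − cbuffer/cplasma.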

Liver [17] = assay: Metabolic stability of the compound in mouse liver microsomes assessed as Cyp 450-mediated degradation at 2 uM after 30 mins by LC-MS analysis in presence of NADPH; details: 0.5 h
Escherichia coli [18] = assay: Antibacterial activity against Escherichia coli […] infected in urinary tract infection C3H/HeN mouse model assessed as reduction in bacterial count in kidney of mouse at 50 mg/kg, iv administered as single dose 1 hr before infection and measured after 3 hrs post infection
[19] = Apparent permeability across human Caco2 cells after 120 mins by HPLC analysis; assay type: ADME, cell-based; details: Caco-2
In short: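 Caco-2 cells at passage 60-65 seeded on Transwells and used on days 19-21 in DMEM without pyruvate/phenol red. Only monolayers with TEER >300 Ωcm2 before and after were kept. Apical dosing from 10 mM stock, shaken at 250 rpm. Basolateral samples at 5-120 min by HPLC; Papp = (dQ/dt)/(A·c0). Triplicates.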

Plasma = assay: AUC (0 to 24 hrs) in plasma of urinary tract infection C3H/HeN mouse model assessed as Sodium3'-Chloro-4'-(alpha-D-mannopyranosyloxy)-biphenyl-4-carboxylate level at 50 mg/kg, po administered as single dose measured after 6 hrs by LC-MS analysis; assay type: ADME, organism-based; design: time < 24 hr, dose 50 mg/kg, route oral; details: in vivo
In short: (§5)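 Female C3H/HeN mice (19-25 g) given a single 50 mg/kg oral dose by gavage. Compound dissolved in DMSO, then diluted in 1% Tween-80/PBS to a suspension. Blood and urine (10 μL) sampled at 6 min, 30 min, 1, 2, 4, 6, 8 and 24 h. Proteins precipitated with methanol, then LC-MS; for the prodrug, both ester and carboxylate metabolite measured; n=6.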

[20] = AUC (0 to 24 hrs) in plasma of urinary tract infection C3H/HeN mouse model at 50 mg/kg, po administered as single dose measured after 6 hrs by LC-MS analysis; assay type: ADME, organism-based; design: time < 24 hr, dose 50 mg/kg, route oral; in short: as §5
[21] = Stability of the compound in simulated intestinal fluid assessed as compound remaining after 2 hrs by LC-MS analysis; assay type: physicochemical; details: read-out: Stability
In short: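 Simulated intestinal fluid (phosphate, NaOH, pancreatin, pH 6) at 37 °C, compound at 10 μM, 500 rpm. Samples at 0-120 min MeCN-quenched; LC-MS as % remaining versus initial.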

[22] = AUC (0 to 24 hrs) in urine of urinary tract infection C3H/HeN mouse model assessed as Sodium3'-Chloro-4'-(alpha-D-mannopyranosyloxy)-biphenyl-4-carboxylate level at 50 mg/kg, po administered as single dose measured after 6 hrs by LC-MS analysis; assay type: ADME, organism-based; design: time < 24 hr, dose 50 mg/kg, route oral; details: in vivo; in short: as §5
[23] = Lipophilicity, log D at pH 7.4 by miniatured shake flask method; assay type: physicochemical; details: buffer
In short: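 Octanol-saturated 0.1 M phosphate pH 7.4 containing analyte at 1 μM, overlaid with octanol at two volume ratios, three wells each. Shaken 2 h at 25 °C, then centrifuged; aqueous phase measured by LC-MS. log D computed from depletion. Accepted when the ratio means agree within 0.1.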

Liver [24] = assay: Metabolic stability of the compound in mouse liver microsomes assessed as degradation by carboxylesterase at 2 uM by LC-MS analysis in presence of CES inhibitor BNPP; assay type: ADME, Microsome
In short: (§6)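 Pooled male mouse liver microsomes (0.25 mg/mL) with 2 μM compound in 0.1 M TRIS pH 7.4 and 2 mM MgCl2 at 37 °C. Samples at 0, 1, 3, 6 and 15 min quenched in cold MeCN; LC-MS as % remaining. The inhibitor arm used microsomes pre-incubated 5 min with 1 mM BNPP.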

[25] = AUC (0 to 24 hrs) in urine of urinary tract infection C3H/HeN mouse model at 50 mg/kg, po administered as single dose measured after 6 hrs by LC-MS analysis; assay type: ADME, organism-based; design: time < 24 hr, dose 50 mg/kg, route oral
In short: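 Female C3H/HeN mice (19-25 g) gavaged once at 50 mg/kg. Compound dissolved in DMSO and diluted in 1% Tween-80/PBS as a suspension, or given in 200 μL PBS. Blood and urine sampled at 6 min to 24 h, methanol-precipitated, and analysed by LC-MS. For the prodrug, both parent and carboxylate metabolite were measured.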

Liver [26] = assay: Metabolic stability of the compound in mouse liver microsomes assessed as degradation by carboxylesterase at 2 uM by LC-MS analysis; assay type: ADME, Microsome; in short: as §6
[27] = Permeability of the compound assessed as membrane retention by PAMPA method; assay type: ADME; in short: as §2
[28] = Stability of the compound in simulated gastrointestinal fluid assessed as compound remaining after 2 hrs by LC-MS analysis; assay type: physicochemical; details: read-out: Stability

Type 1 fimbrin D-mannose specific adhesin (Escherichia coli K-12), sequence (P08191 whole entry): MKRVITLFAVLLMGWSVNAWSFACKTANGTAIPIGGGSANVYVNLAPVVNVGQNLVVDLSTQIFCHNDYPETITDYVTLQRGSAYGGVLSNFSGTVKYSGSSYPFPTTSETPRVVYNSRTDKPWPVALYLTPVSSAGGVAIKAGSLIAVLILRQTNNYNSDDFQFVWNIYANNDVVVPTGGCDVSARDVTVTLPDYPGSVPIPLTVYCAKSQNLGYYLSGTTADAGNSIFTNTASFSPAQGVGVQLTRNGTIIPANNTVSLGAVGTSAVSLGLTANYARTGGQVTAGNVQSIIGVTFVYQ
Type 1 fimbrin D-mannose specific adhesin, sequence (P08191 whole entry, the tested form may be a part): as the sequence (P08191 whole entry) above
Mannose-binding protein C (Homo sapiens), sequence (P11226 whole entry): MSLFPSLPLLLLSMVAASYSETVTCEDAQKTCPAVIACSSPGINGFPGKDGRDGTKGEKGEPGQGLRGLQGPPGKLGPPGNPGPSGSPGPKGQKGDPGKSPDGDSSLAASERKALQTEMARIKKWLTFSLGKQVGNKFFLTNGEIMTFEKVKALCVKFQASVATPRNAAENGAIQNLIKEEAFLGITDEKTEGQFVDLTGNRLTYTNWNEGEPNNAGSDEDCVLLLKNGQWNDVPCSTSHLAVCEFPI

AUC(0-t) at 24 h [2]: 140000 ng·h/mL | Cmax [3]: 34.4 µg/mL | permeability [4]: impermeable | Cmax [6]: 510 µg/mL | Activity [7]: inactive | solubility thermodynamic at 24 h [8]: > 3000 µg/mL | fraction unbound [9]: 0.27 | Ratio IC50 [10]: 0.15 | pKa [11]: 3.88 | AUC(0-t) at 24 h [13]: 19300 ng·h/mL | IC50 [14]: 17.1 nM | Activity [15]: inactive | fraction unbound [16]: 0.27 | Stability (Liver [17]): Stable
Structure (SMILES): O=C([O-])c1ccc(-c2ccc(O[C@H]3O[C@H](CO)[C@@H](O)[C@H](O)[C@@H]3O)cc2)cc1.[Na+]
Activity (Escherichia coli [1]): Active | FC (Escherichia coli [5]): 4.5 | FC (Escherichia coli [12]): >2 | Activity (Escherichia coli [18]): Active

Papp at 2 h [19]: 2.05 ×10⁻⁶ cm/s | AUC (Plasma): 2100 ng·h/mL | AUC(0-t) at 24 h [20]: 1020 ng·h/mL | remaining at 2 h [21]: 80% | AUC [22]: 21690 ng·h/mL | solubility thermodynamic at 24 h [8]: 11.9 µg/mL (≈ 28 µM) | logD [23]: 2.32 | Stability (Liver [24]): Stable | Ratio IC50 [10]: 0.06 | AUC(0-t) at 24 h [25]: 1890 ng·h/mL | Stability (Liver [26]): Unstable | permeability [27]: 41% | IC50 [14]: 4.8 nM | fraction unbound [16]: 0.06 | remaining at 2 h [28]: 80%
Structure (SMILES): COC(=O)c1ccc(-c2ccc(O[C@H]3O[C@H](CO)[C@@H](O)[C@H](O)[C@@H]3O)c(Cl)c2)cc1
